The experiment deals with advanced solid tumors. Briefly: RECIST 1.0 response, phase I dose escalation. In kind it is in vivo, human. Summed up:
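Patients received IV temsirolimus 25 mg weekly, with a 1-wk single-agent run-in, then daily oral HCQ, treated until progression. Patients were evaluable for response after completing ≥2 wk of concurrent HCQ and temsirolimus. Progression was defined as >20% increase in measurable disease or appearance of a new lesion. Non-evaluable patients were replaced.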

Where [1] appears, read: Phase I dose escalation, HCQ dose cohort 200 + TEM, N=6 evaluable.
Setting [2] is: Phase I dose escalation, HCQ dose cohort 400 + TEM, N=3.
[3] abbreviates: Phase I dose escalation, HCQ dose cohort 800 + TEM, N=9.
[4] abbreviates: Phase I dose escalation, HCQ dose cohort 1200 + TEM, N=3.
Where [5] appears, read: Phase I dose escalation, Total, N=21 evaluable.
[6] abbreviates: dose escalation, of 19 patients.

Regarding `CCN(CCO)CCCC(C)Nc1ccnc2cc(Cl)ccc12` (stereo not drawn) [HCQ, hydroxychloroquine], the “PD (progressive disease), patients” value under setting [1] was 2; the “PD (progressive disease), patients” value under setting [2] was found to be 0; the “PD (progressive disease), patients” value under setting [3] is recorded as 4; the “PD (progressive disease), patients” value under setting [4] is 1; the “PD (progressive disease), patients” value under setting [5] stood at 7. In addition, the “PR (partial response), patients” value is reported as 0 under setting [1]; 0 under setting [2]; 0 under setting [3]; 0 under setting [4]; 0 (0%) under setting [5]. Besides, the “PD (progressive disease), %” value under setting [5] was determined as 33%. Further, the “PR (partial response), %” value under setting [5] is given as 0 (0%). Moreover, the “Partial responses by RECIST 1.0, whole study” value (all cohorts) was “No partial responses”. Further, the “Patients with some degree of tumor shrinkage (waterfall plot)” value under setting [6] was 7. Under setting [6], the “Patients with some degree of tumor shrinkage, %” value was 37%.

(Values after PMC4203516 (Autophagy, 2014).)
